In one series the test system is Caco-2. Description: Cytotoxicity against human Caco-2 cells assessed as cell viability at 10 uM measured after 72 hrs by Alamar blue assay. The format is toxicity, cell-based. The settings on record: caco-2, 72 h. The method in brief:
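Confluent Caco-2 monolayers (seeded 1.10⁵ cells/cm², 48 h growth; DMEM 25 mM glucose, 10 % FBS, NEAA, 37 °C, 5 % CO₂) exposed 72 h; vehicle 0.1 % DMSO, 0.2 % Triton X-100 as cytotoxic control. Rinsed with PBS, 5 % Alamar Blue in FBS-free medium 30 min at 37 °C; resorufin fluorescence (ex 530/em 570 nm) relative to DMSO. Mean ± SEM, three independent experiments.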

Series [1] can be described thus: Inhibition of Pseudomonas aeruginosa IMPDH delta Bateman domain extracted form Escherichia coli BL21 (DE3)pDIA17 assessed as formation of NADH. The settings on record: read-out: I50. The method in brief: (§1)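 Bateman-domain-deleted IMPDH (E. coli or P. aeruginosa) from E. coli BL21(DE3)/pDIA17; NADH at 340 nm, 30 °C, 0.2 mM IMP, 0.4 mM NAD⁺, 0.2 mM MgATP, 2 mM MgCl₂; buffers as per variant (ec Tris-HCl pH 9/KCl 100 mM; pa Tris-HCl pH 8/KCl 100 mM). I50 by dose-response logistic fit, at least three experiments.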

Series [2] has as its target T1, Inosine-5'-monophosphate dehydrogenase (Escherichia coli K-12) (UniProt P0ADG7).
T1 sequence (whole entry): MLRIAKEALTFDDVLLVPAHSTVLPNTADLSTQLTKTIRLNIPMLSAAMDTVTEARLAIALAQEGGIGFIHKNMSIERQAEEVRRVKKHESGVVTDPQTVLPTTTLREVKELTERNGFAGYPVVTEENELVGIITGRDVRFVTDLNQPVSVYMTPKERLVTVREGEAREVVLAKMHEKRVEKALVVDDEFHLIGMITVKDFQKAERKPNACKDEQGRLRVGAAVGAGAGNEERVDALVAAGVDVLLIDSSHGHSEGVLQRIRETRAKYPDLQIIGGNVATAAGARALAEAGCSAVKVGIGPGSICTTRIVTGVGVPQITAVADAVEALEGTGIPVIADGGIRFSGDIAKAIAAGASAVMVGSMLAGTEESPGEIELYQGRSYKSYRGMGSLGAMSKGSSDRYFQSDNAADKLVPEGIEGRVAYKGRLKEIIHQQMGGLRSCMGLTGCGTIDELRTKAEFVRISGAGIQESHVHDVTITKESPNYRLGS
Description: Inhibition of Escherichia coli IMPDH extracted form Escherichia coli BL21 (DE3)pDIA17 assessed as formation of NADH at 50 uM relative to control. The method in brief:
(§2)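 His-tagged wild-type IMPDH (E. coli, P. aeruginosa or S. aureus) made in E. coli BL21(DE3)/pDIA17, purified by metal-affinity then gel filtration. NADH formation followed at 340 nm, 30 °C, with 0.2 mM IMP, 0.4 mM NAD⁺, 0.2 mM MgATP, 2 mM MgCl₂. Buffers: pa Tris-HCl 50 mM pH 8; ec Tris-HCl 50 mM pH 8, KCl 50 mM; sa Na₂CO₃ 50 mM pH 9.2, KCl 20 mM. Compound at 50 μM; % inhibition vs compound-free activity.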

For a further series, the system named is Escherichia coli. Kind of series: Inhibition of Escherichia coli IMPDH delta Bateman domain extracted form Escherichia coli BL21 (DE3)pDIA17 assessed as formation of NADH at 50 uM relative to control. Summed up:
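Bateman-domain-deleted IMPDH (E. coli or P. aeruginosa), His-tagged, made in E. coli BL21(DE3)/pDIA17. NADH formation at 340 nm, 30 °C, 0.2 mM IMP, 0.4 mM NAD⁺, 0.2 mM MgATP, 2 mM MgCl₂. Buffer: ec Tris-HCl 50 mM pH 9, KCl 100 mM; pa Tris-HCl 50 mM pH 8, KCl 100 mM. Compound 50 μM; % inhibition relative to uninhibited enzyme.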

A short description of series [3]: Inhibition of Pseudomonas aeruginosa IMPDH delta Bateman domain in presence of detergent by detergent-sensitive enzyme-inhibition assay. The method in brief:
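P. aeruginosa ΔBateman IMPDH dose-response run under reference conditions (0.2 mM IMP, 0.4 mM NAD⁺, 0.2 mM MgATP, 2 mM MgCl₂; Tris-HCl 50 mM pH 8, KCl 100 mM; 30 °C, NADH at 340 nm) with 0.01 % Triton X-100 included, to exclude colloidal aggregation; I50 from logistic fit.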

Series [4] can be described thus: Metabolic stability in mouse liver microsomes assessed as recovery in absence of NADPH measured after 120 mins. The format is ADME, Microsome. The settings on record: read-out: Drug recovery. (In general: Liver microsomes are a subcellular fraction often used to study metabolism.)
The nature of series [5]: Inhibition of Pseudomonas aeruginosa IMPDH delta Bateman domain in absence of detergent. Summed up: as §1
In series [6] the target is T2, Inosine-5'-monophosphate dehydrogenase (Pseudomonas aeruginosa (strain ATCC 15692 / DSM 22644 / CIP 104116 / JCM14847 / LMG 12228 / 1C / PRS 101 / PAO1)) (UniProt Q9HXM5).
T2 sequence (whole entry): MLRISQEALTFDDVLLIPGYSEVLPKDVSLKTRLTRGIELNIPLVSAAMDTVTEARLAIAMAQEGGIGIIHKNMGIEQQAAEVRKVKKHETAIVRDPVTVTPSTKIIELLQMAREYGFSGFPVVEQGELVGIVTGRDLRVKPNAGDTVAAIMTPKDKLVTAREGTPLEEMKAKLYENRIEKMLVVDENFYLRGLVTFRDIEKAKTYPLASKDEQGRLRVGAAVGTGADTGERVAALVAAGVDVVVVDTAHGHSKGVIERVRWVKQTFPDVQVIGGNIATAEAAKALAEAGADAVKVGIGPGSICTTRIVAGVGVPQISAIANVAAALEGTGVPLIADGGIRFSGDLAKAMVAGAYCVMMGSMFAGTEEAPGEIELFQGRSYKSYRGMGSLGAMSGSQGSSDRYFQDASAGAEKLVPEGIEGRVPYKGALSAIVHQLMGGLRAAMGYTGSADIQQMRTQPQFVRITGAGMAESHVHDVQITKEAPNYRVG
Description: Non-competitive inhibition of Pseudomonas aeruginosa IMPDH by Lineweaver-Burk plot analysis. Summed up:
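Steady-state kinetics of P. aeruginosa ΔBateman IMPDH: initial rates (NADH at 340 nm, 30 °C, Tris-HCl 50 mM pH 8, KCl 100 mM) measured across variable IMP at saturating 2 mM NAD⁺, without or with several inhibitor concentrations; data from at least three experiments fitted to Michaelis–Menten and shown as Lineweaver-Burk plots.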

The target of series [7] is Inosine-5'-monophosphate dehydrogenase 2 (Homo sapiens) (UniProt P12268). Description: Inhibition of human IMPDH2 extracted form Escherichia coli BL21 (DE3)pDIA17 assessed as formation of NADH at 50 uM.
Series [8] can be described thus: Inhibition of Escherichia coli IMPDH delta Bateman domain extracted form Escherichia coli BL21 (DE3)pDIA17 assessed as formation of NADH. The note with it: read-out: I50. The method in brief: as §1
Series [9] has as its target T2, Inosine-5'-monophosphate dehydrogenase (Pseudomonas aeruginosa (strain ATCC 15692 / DSM 22644 / CIP 104116 / JCM14847 / LMG 12228 / 1C / PRS 101 / PAO1)). Kind of series: Inhibition of Pseudomonas aeruginosa IMPDH extracted form Escherichia coli BL21 (DE3)pDIA17 assessed as formation of NADH at 50 uM relative to control. Summed up: as §2

The source made the active and inactive calls. No cut-off for these calls is given here.

Chain of Inosine-5'-monophosphate dehydrogenase 2 (Homo sapiens) (P12268 2-514 limits assumed): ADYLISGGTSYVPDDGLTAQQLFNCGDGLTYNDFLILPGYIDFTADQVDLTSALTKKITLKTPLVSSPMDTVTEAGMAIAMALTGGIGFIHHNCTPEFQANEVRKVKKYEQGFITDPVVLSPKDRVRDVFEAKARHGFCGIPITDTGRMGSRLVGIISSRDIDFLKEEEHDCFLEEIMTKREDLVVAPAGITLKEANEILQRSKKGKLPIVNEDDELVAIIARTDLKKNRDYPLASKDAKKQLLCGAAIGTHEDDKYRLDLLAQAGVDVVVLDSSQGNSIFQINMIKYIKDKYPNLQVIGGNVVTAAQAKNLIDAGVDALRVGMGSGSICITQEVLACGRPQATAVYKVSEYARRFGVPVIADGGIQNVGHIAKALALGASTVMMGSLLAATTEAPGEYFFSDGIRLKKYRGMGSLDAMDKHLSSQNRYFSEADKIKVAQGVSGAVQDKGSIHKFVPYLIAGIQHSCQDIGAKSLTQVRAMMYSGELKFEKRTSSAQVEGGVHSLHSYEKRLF

One may read the inhibition as the drop in the measured response relative to a control, in per cent. Take `CC(C)(NC(=O)Nc1ccc(Cl)c([N+](=O)[O-])c1)c1cccc(-c2c[nH]cn2)c1`: the Activity result in the series on Caco-2 is listed as “Non-toxic”. Moreover, the IC50 in [1] is 150 nM; in series [3], 140 nM; in series [5], 150 nM; in [8] it was 4260 nM. In addition, the inhibition in series [2] stood at 88%; with Escherichia coli, 90%; in [9], 99%. Besides, the remaining at 2 h in series [4] was greater than 95%. The inhibition entry in [6] was “Active”. Further, in [7], the inhibition entry is “inactive”.

These data come from ChEMBL document CHEMBL6083235, “Synthesis, evaluation and mechanistic insights of novel IMPDH inhibitors targeting ESKAPEE bacteria” (Eur J Med Chem, 2024).
